Shown are actives, neighbours in structure and some others; about 1.6% of the full set was active somewhere.
SIAE primary: blocks human sialic acid acetylesterase; Q9HAT2; SIAE FP-Rh probe binding, fluorescence polarization; inhibition, % at 9.66 µM; 370,000 compounds, 0.69% hits;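 active = inhibition above a cutoff: mean of compounds within the control limits plus 3 SD of those, cut at about 17% in these data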;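 note: 0% = plate median of compound wells and 100% = probe without SIAE protein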
Target sequence (Q9HAT2 whole entry, looked up): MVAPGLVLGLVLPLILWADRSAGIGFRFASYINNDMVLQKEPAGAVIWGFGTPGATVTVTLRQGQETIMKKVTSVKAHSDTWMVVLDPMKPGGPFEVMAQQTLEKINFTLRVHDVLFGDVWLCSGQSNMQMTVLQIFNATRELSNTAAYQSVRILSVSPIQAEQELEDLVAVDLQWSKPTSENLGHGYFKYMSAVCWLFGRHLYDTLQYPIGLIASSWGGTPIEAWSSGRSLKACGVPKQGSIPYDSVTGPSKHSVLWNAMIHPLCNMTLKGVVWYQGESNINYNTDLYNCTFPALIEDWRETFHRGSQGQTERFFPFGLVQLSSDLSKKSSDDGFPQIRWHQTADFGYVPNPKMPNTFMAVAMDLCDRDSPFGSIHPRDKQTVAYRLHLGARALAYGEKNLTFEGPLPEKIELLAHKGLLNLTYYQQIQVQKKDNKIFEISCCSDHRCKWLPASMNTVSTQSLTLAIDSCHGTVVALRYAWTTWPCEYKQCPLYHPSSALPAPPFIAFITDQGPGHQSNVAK
ABHD4 inh: ABHD4 (mouse) inhibition, primary FP screen; purified mABHD4, FP-Rh probe fluorescence polarization; inhibition, % at 8.92 µM; 370,000 compounds, 0.54% hits;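 active = inhibition exceeding the mean over every tested compound plus 3 SD, cut at about 30% in these data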;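 note: 0% = plate median of compound wells and 100% = S159A mutant with DMSO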
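system = mouse ABHD4 enzyme, wild type | medium = HEPES pH 7.0, NaCl, Pluronic buffer | also added = FP-Rh probe | incubation = Enzyme–compound pre-incubation 45 min, then probe 60 min, both 25 °C | technique = fluorescence polarization, excitation 525 nm, emission 598 nm, BODIPY TMR filters | controls = S159A mutant high control, sample median low control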
HTRA1 inh: blocks human HTRA1 serine peptidase; inhibition, % at 5.96 µM; AID 504803; recombinant HTRA1, FP-rhodamine activity-based probe, fluorescence polarization; Q92743; 340,000 compounds, 0.5% hits; in the data active = inhibition above about 36%;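 note: 0% = enzyme with DMSO and 100% = wells lacking enzyme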
TCR CD3 inh: human TCR-CD3 binding inhibition. TAMRA-labeled TCR probe fluorescence, biochemical. inhibition, % at 9.4 µM. 360,000 compounds, 0.37% hits. AID 651800; in the data active = inhibition above about 19%;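 note: recombinant mutant TCR 2C K166C tagged with TAMRA read by polarization; 0% = receptor in buffer alone and 100% = receptor with positive control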
DAGLB inh: blocks human DAGLB lipase activity; Q8NCG7; HEK293T DAGLB membrane lysate, EnzChek fluorogenic substrate; inhibition, % at 5.17 µM; 340,000 compounds, 0.059% hits; in the data active = inhibition above about 34%;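 note: 0% = enzyme with vehicle and 100% = wells lacking enzyme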
ABHD4 confirm: ABHD4 (mouse) inhibition, FP confirmation | inhibition, % at 8.92 µM | purified mABHD4, FP-Rh probe fluorescence polarization | shares compounds with ABHD4 inh | 1,800 compounds, 55% hits | AID 720658;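 active = mean inhibition across replicates above the hit cutoff set in the primary screen, cut at about 30% in these data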;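 note: 0% = wild-type ABHD4 with DMSO and 100% = catalytically dead S159A mutant with DMSO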
* = called active by the depositor; i = inactive; nt = no result given.

SMILES | SIAE primary | ABHD4 inh | HTRA1 inh | TCR CD3 inh | DAGLB inh | ABHD4 confirm
C#CCNC(=O)C[C@H]1C[C@@]2(C(=O)OC)C(=C[C@H](C(C)(C)C)O[C@@H]2C)N(Cc2ccccc2)C1=O | 1 | 2 | nt | 2 | nt | nt
COc1ccc(C(=O)OCC(=O)c2ccc3c(c2)NC(=O)CO3)cc1OC | -9 | 0 | 1 | 0 | 1 | nt
NS(=O)(=O)c1ccc(-c2ccc(C=O)o2)cc1 | 1 | 3 | nt | 5 | nt | nt
COC(=O)CC#C[C@H](C)[C@@H](NS(=O)(=O)c1ccc([N+](=O)[O-])cc1)C(C)(C)C | 1 | 6 | nt | 5 | nt | nt
Cc1ccccc1NC1=C/C(=N\S(=O)(=O)c2ccc(C(=O)O)cc2)c2ccccc2C1=O | 4 | 63* | 26 | 4 | 15 | 65*
Cc1ccc(-c2nc3c(c(=O)[nH]c(=O)n3Cc3ccccc3)n2Cc2ccccc2)o1 | -6 | -6 | -42 | 7 | 11 | nt
C[C@H]1[C@@H](NC(=O)C(c2ccccc2)c2ccccc2)CC[C@@]23CCCN2C(=O)CCC[C@@H]13 | -3 | -3 | nt | nt | nt | nt
O=C(Cc1ccccc1Cl)NCCN1C(=O)C2C3C=CC(C3)C2C1=O (stereo not drawn) | -1 | -6 | nt | nt | nt | nt
CC(Sc1nnc(COc2ccc(Cl)cc2)o1)C(=O)Nc1ccc(N2CCOCC2)cc1 (stereo not drawn) | 4 | 1 | 1 | -2 | 2 | nt
O=C(COc1ccccc1)Nc1nc2cc3c(cc2s1)OCO3 | -9 | 36* | -3 | 5 | -7 | 40*
COc1ccc(C(=O)Nc2cc3c(cc2C(=O)O)OCCCO3)c(OC)c1 | -30 | 35* | -16 | 5 | 0 | 55*
COC(=O)C(C(C)=O)C1=C/C(=N\S(=O)(=O)c2ccc(C)cc2)c2ccccc2C1=O (stereo not drawn) | nt | nt | -6 | nt | 3 | nt
NC(=O)c1ncn([C@@H]2O[C@H](C(=O)N3CCN(CC(=O)Nc4ccccn4)CC3)[C@@H](O)[C@H]2O)n1 | 7 | 3 | nt | -6 | nt | nt
COC(=O)[C@]12C[C@H](CC(=O)NCc3ccc(C)o3)C(=O)N(Cc3cccc4ccccc34)C1=C[C@H](COCc1ccccc1)O[C@@H]2C | -3 | -6 | nt | nt | nt | nt
CCN(C(=S)NC(=O)c1ccco1)c1cccc2ccccc12 | 3 | 36* | 14 | -9 | 2 | 2
Cc1cccc(NC(=S)N/N=C/c2cccc(O)c2)c1C | 6 | -9 | -1 | -4 | 2 | nt
COCC(=O)N(c1ccc(C(C)(C)C)cc1)C(C(=O)NC(C)(C)C)c1cccnc1 (stereo not drawn) | 9 | -3 | nt | nt | nt | nt
Cc1nc(NC(=O)COc2ccccc2)sc1C(=O)Nc1cccc(Cl)c1 | -7 | 43* | -20 | 7 | 2 | 33*
O=C(C=Cc1ccco1)c1ccc([N+](=O)[O-])cc1 | 10 | 37* | 2 | 5 | 2 | 5
Cc1nnc(Nc2ccc(O)cc2)[nH]c1=O | 2 | 43* | 9 | -6 | 2 | 24
Nc1ccc2cc3[nH]c4cc(N)ccc4c3nc2c1 | 2 | 36* | 32 | 10 | i | 72*
CC1(C)CC(=O)C2=C(C1)OC(N)=C(C#N)C2c1cc2c(cc1[N+](=O)[O-])OCO2 (stereo not drawn) | 5 | 34* | 8 | 4 | -4 | 2
Oc1ccc2ccccc2c1N=Nc1ccc(F)cc1 | -14 | -4 | 8 | -2 | 29 | nt
Cc1ccc(NC(=S)NNc2ccc([N+](=O)[O-])cc2S(=O)(=O)Nc2ccccc2C(=O)O)cc1C | 14 | 46* | 15 | 6 | 24 | 85*
O=C(N/N=C/c1cc2c(c([N+](=O)[O-])c1)OCO2)c1ccncc1 | 5 | 10 | 6 | 10 | 2 | nt
COc1ccc(C(=O)NNC(=S)NC(=O)c2cc(-c3ccccc3)nc3ccccc23)cc1 | -9 | 0 | 8 | 10 | 10 | nt
CCN(CC)CCN1C(=O)C(=O)/C(=C(/O)c2c(C)[nH]c(C(=O)OC)c2C)C1c1cccs1 (stereo not drawn) | 8 | 34* | 2 | 9 | 0 | -17
CC1CCCC(C)N1C(=O)COC(=O)CCC(=O)c1cccs1 (stereo not drawn) | 5 | 60* | -2 | 9 | 0 | -7
Cc1[nH]nc2c1C(c1ccc(Br)cc1)N(Cc1ccccc1)C2=O (stereo not drawn) | -6 | -14 | nt | 4 | nt | nt
CCOc1cc(-c2cn(S(=O)(=O)c3cccc4nsnc34)nc2N)cc(OCC)c1OCC | 4 | 31* | -4 | 0 | -2 | 51*
